Source: the array DNA melting data of Ke et al. (doi:10.1101/2024.01.08.574731)

Key:
[1] = folding enthalpy; higher = less favourable; fluorescence melt of hairpins on a sequencing array, two-state fit; conditions: sodium 0.088 M
In short: (§1)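 Folding enthalpy and melting temperature come from bootstrapped two-state fits to Cy3 fluorescence of library hairpins carrying annealed Cy3 and quencher oligos on a sequenced MiSeq flow cell. Imaging was done in 50 mM Na-HEPES pH 8.0, 25 mM NaCl, stepping by 2.5 °C up to 60 °C, and signals were normalised to pre-quench Cy3 and to control constructs. Results of four replicates were combined by inverse variance, and fitted temperatures were raised by 9.35 °C to match UV melts.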

[2] = melting temperature; fluorescence melt of hairpins on a sequencing array, two-state fit, raised by 9.35 °C to match UV melts; conditions: sodium 0.088 M
In short: as §1

| Sequence | folding enthalpy [1] [kcal/mol] | Tm [2] [°C] |
| --- | --- | --- |
| GCGGCGCGAAAGCGTTGC ((..(((....)))..)) | -21.2 | 66.5 |
| GTTCGGACGAAAGTCAAC (((..(((....)))))) | -9.64 | 29.1 |
| GATCTGTACCAGATC ((((((...)))))) | -31.9 | 49.3 |
| GATCGTCTGCACGATC ((((((....)))))) | -38.3 | 55.3 |
| GGACGGAAACGTCC (((((....))))) | -31.9 | 66.4 |
| GATCAATGCTTGATC ((((((...)))))) | -28.5 | 43.2 |
| GCGTACTTACGC ((((....)))) | -26.1 | 54.7 |
| GATCTAAGATTAGATC ((((((....)))))) | -32.1 | 37.5 |
| GCTCAGCGAAAGCGGTGC ((.(.((....)).).)) | -17.8 | 55.2 |
| GGGCCACGAAAGTGCCC (((.(((....)))))) | -21.9 | 61.6 |
| GACGACGGAAACATCGTC (((((.(....).))))) | -34.2 | 45.7 |
| GTCTTTGGAAACAGAGAC ((((.((....)).)))) | -26 | 37.3 |
| GTTCAAGGAAACTTAAAC (((.(((....))).))) | -10.5 | 29 |
| GGGCGGGGAAACCCACCC (((.(((....))).))) | -40.7 | 54.6 |
| GCGCTTGGAAACAAGCAC (.(((((....))))).) | -15.2 | 45.7 |
| GGAATGGGAAACCATCCC ((.((((....)))).)) | -24 | 38.6 |
| GCAAGACGAAAGTCGTGC (((.(((....))).))) | -32.2 | 61.1 |
| GATCGAACCTTCGATC ((((((....)))))) | -40.7 | 53.5 |
| GATCCCGAAAGGGGTATC ((((((....)))..))) | -11.8 | 35.7 |
| GTTCATCGAAAGATAAAC (((.(((....))).))) | -18.1 | 31.5 |
| GATCTAGTAGTAGATC ((((((....)))))) | -29.1 | 43.4 |
| GTCATTCGAAAGAAGGAC (((.(((....))).))) | -42.5 | 51.9 |
| GATCTATGAGTAGATC ((((((....)))))) | -40.3 | 45.5 |
| GCCGCCGAAAGGCCCGGC ((((((....)))..))) | -17.4 | 48 |

| Sequence | folding enthalpy [1] [kcal/mol] | Tm [2] [°C] |
| --- | --- | --- |
| GATAGCGGAAACGTTGTC ((.(.((....)).).)) | -16.1 | 27.5 |
| GTCGGCGAAAGCCCTGAC ((((((....)))..))) | -10.4 | 35.6 |
| GGAGGCGGAAACGCCCCC ((.((((....)))).)) | -14.8 | 56.4 |
| GCGTATGGAAACACACGC ((((.((....)).)))) | -29 | 46.3 |
| GGTGGGTCGAAAGACACC (((..(((....)))))) | -12.4 | 50.9 |
| GATCAGAGTCCTGATC ((((((....)))))) | -38.2 | 47.6 |
| GTGCTGGGAAACTAGCGC (.(((.(....).))).) | -29.7 | 45.5 |
| GATGTACGAAAGTAATC (((.(((....)))))) | -21.1 | 35.8 |
| GGGCAACGAAAGTTTCCC (((.(((....))).))) | -32.1 | 47.4 |
| GGAACTGAAAAGTTCC ((((((....)))))) | -38.3 | 56.4 |
| GTCTCACGAAAGTGGAC (((.(((....)))))) | -20.7 | 47.2 |
| GGCGACGAAAGTCGCGCC ((((((....)))..))) | -6.6 | 65.8 |
| GCTAAGCGAAAGCGTCGC ((.(.((....)).).)) | -14 | 45.8 |
| GCTTACGAAAGTAGCAGC ((((((....)))..))) | -18.4 | 38.1 |
| GCGACAGTTCGC ((((....)))) | -17.4 | 47.7 |
| GATCTTGTAGAAGATC ((((((....)))))) | -27.5 | 46.4 |
| GACCGTGGAAACACGGCC (.(((((....))))).) | -13.2 | 50.9 |
| GAGCACGAAAGTGGCCTC ((((((....)))..))) | -14 | 42 |
| GGTATGGAAACATACC ((((((....)))))) | -41.9 | 53.4 |
| GTCGTGGGAAACCGTGAC (((..((....))..))) | -25.9 | 36.7 |
| GCTGGCGAAAGCCACAGC ((((((....)))..))) | -13.9 | 49.5 |
| GATCCTCGTGAGGATC ((((((....)))))) | -36.6 | 61.5 |
| GGGATCGGAAACGATTCC ((.((((....)))).)) | -40.7 | 53.5 |
| GATCACATCGTGATC ((((((...)))))) | -41 | 58.3 |

| Sequence | folding enthalpy [1] [kcal/mol] | Tm [2] [°C] |
| --- | --- | --- |
| GATCGTCTCGACGATC ((((((....)))))) | -40.9 | 65.3 |
| GTGGATGGAAACGTCTAC ((.((.(....).)).)) | -19.8 | 32.5 |
| GTACTCGGAAACGAGTGC (.(((((....))))).) | -41 | 54.5 |
| GTAACGGGAAACCGTTGC (.(((((....))))).) | -21.2 | 52 |
| GATCTACGCTAGATC ((((((...)))))) | -18.5 | 43.4 |
| GTGTCTCGAAAGAGGCAC (((.(((....))).))) | -38.5 | 61.3 |
| GATCTGTTACAGATC ((((((...)))))) | -36.3 | 50.5 |
| GGTTGCCGAAAGGCTACC (((.(((....))).))) | -29.6 | 61.8 |
| GCGCAGCGAAAGCTATGC ((..(((....)))..)) | -7.11 | 39.3 |
| GATCACATCGGTGATC ((((((....)))))) | -39.6 | 57 |
| GGTTTTCGAAAGAAGACC (((.(((....))).))) | -31.4 | 48.1 |
| GTAGTGGGAAACCACCAC ((.((((....)))).)) | -16.3 | 33.5 |
| GCGAATTATCGC ((((....)))) | -21.3 | 47.8 |
| GGGGCTGGAAACGGTCCC (((.(.(....).).))) | -33 | 49.6 |
| GATCAGAGGTCTGATC ((((((....)))))) | -30.6 | 49.5 |
| GCGTGAGGACGC ((((....)))) | -18.9 | 50.8 |
| GGTTATGGAAACGTAACC (((((.(....).))))) | -40.6 | 45.8 |
| GATCATATCTATGATC ((((((....)))))) | -41.6 | 48.5 |
| GATCCCAATGGGATC ((((((...)))))) | -32.5 | 60.6 |
| GAATTTGGAAACGAATTC (((((.(....).))))) | -35.8 | 38.8 |
| GCGCAGCCGAAAGGCCGC (((..(((....)))))) | -16.7 | 57.9 |
| GCCTTCCCGAAAGGGGGC (((..(((....)))))) | -17.2 | 47.7 |
| CGAACGGAAACGTGGTCG ((((((....)))..))) | -12.7 | 32.7 |
| GATTCGGGAAACTGAATC (((((.(....).))))) | -40.8 | 45 |

| Sequence | folding enthalpy [1] [kcal/mol] | Tm [2] [°C] |
| --- | --- | --- |
| GATCTGTGTACAGATC ((((((....)))))) | -47.9 | 56 |
| GCGGAGGGAAACCTTCGC (((.(((....))).))) | -46.5 | 56.5 |
| GATCCATTCCTGGATC ((((((....)))))) | -39.1 | 50.3 |
| GATTGCGAAAGCAATATC ((((((....)))..))) | -13.1 | 50.1 |
| GCAGAGCGAAAGCTCAGC ((.((((....)))).)) | -20.4 | 64.8 |
| GCGGCGCGAAAGCTCGGC ((.(.((....)).).)) | -17.4 | 44.4 |
| GATCGGTCTACCGATC ((((((....)))))) | -39.3 | 62.3 |
| GTGACAGGAAACTATCAC ((((.((....)).)))) | -19.4 | 33.2 |
| GTAGGCGGAAACGTCTGC (.((.((....)).)).) | -23 | 41.6 |
| GGAATTCGAAAGAACTCC (((.(((....))).))) | -28.1 | 36.4 |
| GGGCATGCGAAAGCACCC (((..(((....)))))) | -18.6 | 42.3 |
| GCGAGGCGAAAGCTCCGC (((..((....))..))) | -25.2 | 60 |
| GGGTACACGAAAGTGCCC (((..(((....)))))) | -21.2 | 48 |
| GCTGATGGAAACATCAAC (.(((((....))))).) | -21 | 36 |
| GACCCCGAAAGGGACGTC ((((((....)))..))) | -17 | 40.4 |
| GAGCACCCGAAAGGGCTC (((..(((....)))))) | -26.7 | 48.6 |
| GCAATGCGAAAGCGGTGC (((..((....))..))) | -21.7 | 56.6 |
| GATCTTTCAAAAGATC ((((((....)))))) | -32.2 | 42.2 |
| GACCCCGAAAGGGCGTC ((((((....))).))) | -36.6 | 56.7 |
| GGGGAGGCGAAAGCCCCC (((..(((....)))))) | -14.2 | 64.5 |
| GCCGAGGGAAACCCCAGC ((.(.((....)).).)) | -11.3 | 25.2 |
